# Screening results: PubChem BioAssay, The Scripps Research Institute Molecular Screening Center
# Rows were chosen to be rich in hits. Some 3.2% of all compounds tested hit in one or more screens of this group.
# HTRA1 inhibitor = blocks human HTRA1 serine peptidase; Q92743; recombinant HTRA1, FP-rhodamine activity-based probe, fluorescence polarization; inhibition, % at 5.96 µM; 340,000 compounds, 0.5% hits; in the data active = inhibition above about 36%;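 note: 0% = enzyme with DMSO and 100% = wells lacking enzyme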
# ABHD4 inh = inhibitors of mouse ABHD4; Q8VD66; purified mABHD4, FP-Rh probe fluorescence polarization; inhibition, % at 8.92 µM; 370,000 compounds, 0.54% hits;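 active = inhibition exceeding the mean over every tested compound plus 3 SD, cut at about 30% in these data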;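 note: 0% = plate median of compound wells and 100% = S159A mutant with DMSO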
#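 assay system = mABHD4 protein | compound dosing = single nominal dose of 8.92 µM, 0.89% DMSO final | read-out basis = percent inhibition of probe binding, normalized to plate controls | schedule = Enzyme–compound pre-incubation 45 min, then probe 60 min, both 25 °C | detection = fluorescence polarization, excitation 525 nm, emission 598 nm, BODIPY TMR filters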
# PRMT1 FP inh = inhibitors of human PRMT1; 370,000 compounds, 1.3% hits; inhibition, % at 2.79 µM; Q99873; recombinant PRMT1, activity-based probe fluorescence polarization; AID 652257;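 active = inhibition above about 21% made by adding two undisclosed values, limit read from the data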
# DAGLB inhibitor = diacylglycerol lipase beta (human) inhibition | Q8NCG7 | HEK293T DAGLB membrane lysate, EnzChek fluorogenic substrate | inhibition, % at 5.17 µM | 340,000 compounds, 0.059% hits | AID 504411; in the data active = inhibition above about 34%;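 note: 0% = enzyme with vehicle and 100% = wells lacking enzyme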
# Target sequence (Q8NCG7 whole entry, looked up): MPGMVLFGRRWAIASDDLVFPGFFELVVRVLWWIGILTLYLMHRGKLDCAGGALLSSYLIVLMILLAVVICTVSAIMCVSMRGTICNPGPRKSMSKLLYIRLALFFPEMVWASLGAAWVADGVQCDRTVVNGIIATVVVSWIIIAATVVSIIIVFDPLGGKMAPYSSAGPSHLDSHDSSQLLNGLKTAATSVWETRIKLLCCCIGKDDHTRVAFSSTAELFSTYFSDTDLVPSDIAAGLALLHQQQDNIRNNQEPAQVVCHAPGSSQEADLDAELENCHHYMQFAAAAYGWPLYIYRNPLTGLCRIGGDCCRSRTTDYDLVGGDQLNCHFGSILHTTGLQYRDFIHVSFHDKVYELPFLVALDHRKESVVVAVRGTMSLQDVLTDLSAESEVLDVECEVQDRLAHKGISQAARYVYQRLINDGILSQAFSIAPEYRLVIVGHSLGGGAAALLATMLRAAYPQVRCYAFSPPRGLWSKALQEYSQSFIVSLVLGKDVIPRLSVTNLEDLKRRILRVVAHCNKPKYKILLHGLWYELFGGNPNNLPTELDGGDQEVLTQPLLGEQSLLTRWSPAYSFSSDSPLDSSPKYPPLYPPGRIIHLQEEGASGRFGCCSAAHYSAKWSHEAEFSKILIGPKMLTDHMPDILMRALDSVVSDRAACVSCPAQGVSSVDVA
# rCAG RNA binder = binds r(CAG) RNA repeats; r(CAG) RNA repeat, TO-PRO-1 dye displacement fluorescence; inhibition, % at 3 µM; 370,000 compounds, 1.3% hits;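 active = inhibition above the plate cutoff, the mean of all test compounds on that plate plus 3 SD, cut at about 35% in these data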;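 note: 0% = DMSO alone and 100% = 100 µM mitoxantrone as full dye displacement; higher means more dye released from RNA so lower well fluorescence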
# LEDGF integ inh = blocks HIV-1 LEDGF/p75-dependent DNA integration; TR-FRET IN-LEDGF/p75 DNA integration, Eu/Cy5; 370,000 compounds, 0.64% hits; inhibition, % at 3.7 µM;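 active = inhibition above the screen-wide mean plus 3 SD, cut at about 13% in these data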;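 note: signal is the Cy5 over europium emission ratio at 671 and 618 nm; 0% = plate median of compound wells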
# An asterisk follows results filed as active; · = not tested or not shown.
SMILES,HTRA1 inhibitor,ABHD4 inh,PRMT1 FP inh,DAGLB inhibitor,rCAG RNA binder,LEDGF integ inh
CC(=Nc1ccc(C)cc1)c1sc2ccccc2c1O,-19,13,25*,-22,-1,0
CCOC(=O)C1CCCN(C(=O)c2ccc(-c3ccc([N+](=O)[O-])cc3)o2)C1 (stereo unspecified),1,17,24*,1,11,3
O=[n+]1c2c(n([O-])c3cc(Br)ccc31)CCCC2,-1,7,1,-2,1,-3
CN(C)S(=O)(=O)c1cccc(-c2nnc(SCCNCCO)n2-c2ccc(F)cc2)c1,-10,31*,2,-6,-1,-6
Fc1ccc(-c2csc(=S)[nH]2)cc1,-2,9,22*,3,2,-8
CC(=O)Nc1ccc(SC[C@H](CC(C)C)N2CCN(CC(C)C)CCC2=O)cc1,-6,-6,23*,-2,-10,-4
CCC(C(=O)NCC1CCCO1)N(C(=O)CNS(=O)(=O)c1ccccc1)c1ccc(F)cc1 (stereo unspecified),2,2,0,1,-4,89*
O=C(CC(Nc1ccccc1Cl)C(=O)OCC(=O)c1cccs1)c1ccccc1 (stereo unspecified),-9,-8,21*,-3,20,-1
Cc1ccc(S(=O)(=O)N2CCCC2C(=O)Oc2ccccc2)cc1 (stereo unspecified),-13,-1,0,-3,-2,-1
COc1ccccc1C1NC=C([N+](=O)[O-])C=C1[N+](=O)[O-] (stereo unspecified),8,14,24*,3,17,0
C=CCSc1nnc(NC(=O)CSc2nc(CCC)cc(=O)[nH]2)s1,-4,-2,-2,0,15,-3
O=C(Nc1ccc(Cl)cc1)Nc1cc(S(=O)(=O)N2CCOCC2)ccc1N1CCCC1,0,7,2,7,6,0
O=C(CSc1ccccn1)Nc1nc2ccccc2s1,-7,-2,0,-5,-3,-1
NC(=S)c1ccc[n+]([O-])c1,-3,3,59*,-2,2,2
C=C(NC(=O)C(=C)NC(=O)c1csc(C2=NC3c4csc(n4)C4NC(=O)c5csc(n5)C(C(C)(O)C(C)O)NC(=O)C5CSC(=N5)/C(=C/C)NC(=O)C(C(C)O)NC(=O)c5csc(n5)C3(CC2)NC(=O)C(C)NC(=O)C(=C)NC(=O)C(=C)NC(=O)C(C(C)C)NC2C=Cc3c(C(C)O)cc(nc3C2O)C(=O)OC4C)n1)C(N)=O (stereo unspecified),-64,-84,1,-1,34,32*
CC(C)CCNC(=O)C12CN(Cc3ccccc3)CC1C(c1ccc([N+](=O)[O-])cc1)=NO2 (stereo unspecified),-14,-9,22*,-8,14,0
CC1Cc2ccccc2N1C(=O)CSc1ccccn1 (stereo unspecified),-2,-3,1,-2,-1,-6
COc1ccc(CNC(=O)CNC(=O)c2cccs2)c(OC)c1,4,-2,-5,-2,1,2
CC(C)(C)N1C(=O)c2ccc(C(=O)O)cc2C1=O,-2,3,-2,-1,1,-2
COC(=O)N/N=C/c1ccc(OC(=O)/C=C/c2ccco2)cc1,·,-7,1,·,1,5
Nc1cccc(N2C(=O)c3cccc4c(N)ccc(c34)C2=O)c1,15,19,113*,-41,-254,-4
Fc1cccc(Cl)c1CN1CCN(c2nc3ccccc3s2)CC1,-18,-2,-5,-11,-5,-2
CCN1CCN(C(CNS(=O)(=O)c2ccc(OC)c(C)c2)c2cccnc2)CC1 (stereo unspecified),-1,-4,2,1,-2,1
CC(=O)Nc1ccc2ccc3cccc4ccc1c2c34,4,3,-5,1,3,-2
CN(Cc1cnn(C)c1)C(=O)c1cc(COc2c(F)cccc2F)on1,3,-1,-1,0,-3,2
SMILES,HTRA1 inhibitor,ABHD4 inh,PRMT1 FP inh,DAGLB inhibitor,rCAG RNA binder,LEDGF integ inh
O=c1oc(-c2ccc(Cl)cc2[N+](=O)[O-])nc2ccccc12,-11,5,-2,-18,7,-2
Fc1cccc(CSc2ccc(-c3ccco3)nn2)c1,-5,-5,24*,-15,3,2
O=C(CSC1=NS(=O)(=O)c2ccccc21)Nc1ccccc1,-2,5,63*,-7,2,-2
O=C1C(=O)N(CCN2CCOCC2)C(c2ccc([N+](=O)[O-])cc2)/C1=C(/O)c1ccc2c(c1)OCO2 (stereo unspecified),0,16,23*,-1,5,1
N#C/C(=C/c1cccn1-c1cccc(C(=O)O)c1)c1ccc(F)cc1,-20,-14,1,7,50*,2
CC1(C)CC(=O)c2c(n(-c3cccc4ccccc34)ccc2=O)C1,4,3,-1,-1,-2,-1
Nc1c(N)c2ccccc2oc1=O,-8,11,5,-4,9,-2
CCOC(=O)c1sc(NC(C)=O)nc1C,0,-4,15,0,1,-2
Cc1ccc(-c2csc(NC(=O)c3c(C)noc3C)n2)s1,-5,·,·,-10,·,·
CCCC(=O)Nc1sc(Cc2ccccc2)c(C)c1C(N)=O,-2,-6,23*,0,3,-8
Cc1ccc2c(c1)sc[n+]2Cc1ccccc1,3,6,64*,-6,2,-5
COCC1CCCCN1C(=O)CCCn1nnnc1CN1CCC(C)CC1 (stereo unspecified),1,-3,-2,0,-6,-2
Cc1cccc(C)c1NC(=O)CSc1nnc(-c2ccco2)c(-c2ccco2)n1,50*,·,·,4,·,·
CCCN(CCC)S(=O)(=O)c1ccc(C(=O)OCCN2C(=O)c3cccc4c(N5CCOCC5)ccc(c34)C2=O)cc1,-3,·,·,-2,·,·
CCCN1C(=O)c2[nH]nc(-c3ccccc3)c2C1c1ccc(F)cc1 (stereo unspecified),·,-13,22*,·,0,-1
O=C1N/C(=N\S(=O)(=O)Cc2ccccc2)S/C1=C/c1cc([N+](=O)[O-])ccc1O,8,18,1,17,71*,-1
CC(=O)c1cccc(NC(=S)NC(=O)CC(C)C)c1,3,-2,-1,-1,-2,-4
Oc1ccc(C2CNCc3sccc32)cc1O (stereo unspecified),27,24,46*,1,4,12
Cc1ccc(Nc2nc3c([nH]2)c(=O)[nH]c(=O)n3C)cc1,1,0,-3,2,7,45*
O=c1[nH]c2ccc([N+](=O)[O-])cc2[nH]1,-1,-2,0,0,2,-1
CC[n+]1c(C)cc2c(sc3ccccc32)c1C,-1,-1,-3,1,-1,1
O=[N+]([O-])c1cc(Cl)c(O)c2ncccc12,55*,18,-3,9,9,2
Cc1ccc(NCc2ccccc2OCc2ccccc2F)cc1,-9,0,2,-13,-2,-5
CCOCCCNC(=O)Cn1ncc2c(=O)oc3ccccc3c21,13,7,2,1,0,1
